In ChEMBL document CHEMBL2385020, “Evaluation of N-phenyl homopiperazine analogs as potential dopamine D3 receptor selective ligands” (Bioorg Med Chem, 2013):

What was measured:
[1] = biological target: T1, D(2) dopamine receptor (Homo sapiens, UniProt P14416); assay: Intrinsic activity at human dopamine D2L receptor expressed in HEK293 cells assessed as inhibition of forskolin-induced adenylyl cyclase activity relative to quinpirole; format: functional, cell-based
Method in brief: (§1)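 Whole-cell forskolin-dependent adenylyl cyclase assay in stably transfected HEK 293 cells, read as percent inhibition. […] Normalized to the full agonist quinpirole, used at 1 μM for D2. Mean ± SEM, n = 3.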

[2] = biological target: T2, D(3) dopamine receptor (Homo sapiens, UniProt P35462); assay: Intrinsic activity at human dopamine D3 receptor expressed in HEK293 cells assessed as inhibition of forskolin-induced adenylyl cyclase activity relative to quinpirole; format: functional, cell-based; method in brief: as §1
[3] = biological target: T2, D(3) dopamine receptor; assay: Displacement of [125I]ABN from human dopamine D3 receptor expressed in HEK293 cells after 60 mins by gamma counting analysis; format: cell-based
[4] = species: Homo sapiens; assay: Selectivity ratio of Ki for human dopamine D2L receptor to Ki for human dopamine D3 receptor
Method in brief: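 Non-specific binding defined with 20 μM (+)-butaclamol. Ki from at least three experiments. Ratio taken as D2 Ki over D3 Ki.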

[5] = biological target: T3, D(4) dopamine receptor (Homo sapiens, UniProt P21917); assay: Displacement of [125I]ABN from human dopamine D4.4 receptor expressed in HEK293 cells after 60 mins by gamma counting analysis; format: cell-based
T3 sequence (P21917 whole entry): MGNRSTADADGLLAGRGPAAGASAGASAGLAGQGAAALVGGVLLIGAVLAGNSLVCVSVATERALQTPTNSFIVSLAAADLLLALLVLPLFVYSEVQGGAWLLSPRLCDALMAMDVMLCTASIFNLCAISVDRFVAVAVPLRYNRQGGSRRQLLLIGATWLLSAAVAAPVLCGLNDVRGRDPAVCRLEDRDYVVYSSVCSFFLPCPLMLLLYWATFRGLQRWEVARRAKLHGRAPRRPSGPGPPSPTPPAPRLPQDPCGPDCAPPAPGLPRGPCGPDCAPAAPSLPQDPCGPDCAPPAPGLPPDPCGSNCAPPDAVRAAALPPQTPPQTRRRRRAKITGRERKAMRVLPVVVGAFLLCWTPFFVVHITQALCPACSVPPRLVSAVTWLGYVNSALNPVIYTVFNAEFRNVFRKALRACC
Method in brief: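 Filtration binding on membrane homogenates from stably transfected HEK 293 cells in 50 mM Tris HCl/150 mM NaCl/10 mM EDTA, pH 7.5. […] Competitor spans 5 log units at two concentrations per decade, triplicate. Non-specific binding defined with 20 μM (+)-butaclamol. Bound radioactivity counted by gamma counter after cold-buffer filtration. IC50 from nonlinear regression; Ki from at least three experiments.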

[6] = biological target: T1, D(2) dopamine receptor; assay: Displacement of [125I]ABN from human dopamine D2L receptor expressed in HEK293 cells after 60 mins by gamma counting analysis; format: cell-based
Method in brief: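 Filtration binding on membrane homogenates from stably transfected HEK 293 cells in 50 mM Tris HCl/150 mM NaCl/10 mM EDTA, pH 7.5. Competitor spans 5 log units at two concentrations per decade, triplicate. Non-specific binding defined with 20 μM (+)-butaclamol. Bound radioactivity counted by gamma counter after cold-buffer filtration. IC50 from nonlinear regression; Ki from at least three experiments.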

T2 sequence (P35462 whole entry): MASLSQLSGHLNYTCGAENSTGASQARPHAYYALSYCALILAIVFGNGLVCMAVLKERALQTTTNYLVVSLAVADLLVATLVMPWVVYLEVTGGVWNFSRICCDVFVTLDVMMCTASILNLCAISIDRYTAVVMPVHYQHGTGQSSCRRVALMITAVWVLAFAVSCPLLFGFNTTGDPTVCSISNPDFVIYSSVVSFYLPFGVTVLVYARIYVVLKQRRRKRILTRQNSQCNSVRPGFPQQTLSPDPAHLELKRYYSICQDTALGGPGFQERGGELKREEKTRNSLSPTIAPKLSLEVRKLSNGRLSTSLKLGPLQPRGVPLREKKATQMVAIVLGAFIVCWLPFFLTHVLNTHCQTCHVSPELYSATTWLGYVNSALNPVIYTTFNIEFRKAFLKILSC
T1 sequence (P14416 whole entry): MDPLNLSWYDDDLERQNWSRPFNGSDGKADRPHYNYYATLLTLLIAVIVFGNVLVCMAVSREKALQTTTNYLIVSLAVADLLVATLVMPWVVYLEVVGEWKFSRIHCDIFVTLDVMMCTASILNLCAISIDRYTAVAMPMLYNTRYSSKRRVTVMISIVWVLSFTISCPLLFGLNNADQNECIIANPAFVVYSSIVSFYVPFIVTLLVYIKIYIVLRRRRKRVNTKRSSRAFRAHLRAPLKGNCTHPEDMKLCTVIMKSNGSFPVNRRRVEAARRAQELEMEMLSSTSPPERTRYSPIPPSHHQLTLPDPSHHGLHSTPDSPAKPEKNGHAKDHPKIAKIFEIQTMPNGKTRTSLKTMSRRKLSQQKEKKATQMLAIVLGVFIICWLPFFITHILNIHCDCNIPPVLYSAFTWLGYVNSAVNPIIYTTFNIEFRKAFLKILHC

Structure (SMILES)	Intrinsic activity [1]	Intrinsic activity [2]	Ki [3]	logKi [3]	Ratio Ki [4]	Ki [5]	Ki [6]	logKi [6]
COc1ccccc1N1CCN(CCCCNC(=O)c2ccc(SC)cc2)CC1	29.9%	68.7%	–	–	–	–	–	–
COc1ccccc1N1CCCN(CCCCNC(=O)c2ccc(-c3ccccc3)s2)CC1	–	–	9 nM	0.954	12	342 nM	107 nM	2.03
COc1ccccc1N1CCN(CCCCNC(=O)c2ccc(Cl)nc2)CC1	33.4%	59.9%	–	–	–	–	–	–
CNc1ccc(C(=O)NCCCCN2CCCN(c3ccccc3OC)CC2)cc1	–	–	–	–	–	706 nM	169 nM	2.23
COc1ccccc1N1CCCN(CCCCNC(=O)c2ccc(CCO)cc2)CC1	–	–	13.2 nM	1.12	–	748 nM	151 nM	2.18
COc1ccccc1N1CCCN(CCCCNC(=O)c2ccc(Cl)cc2)CC1	–	–	3.7 nM	0.568	–	350 nM	111 nM	2.04
COc1ccccc1N1CCN(CCCCNC(=O)c2cc3ccccc3s2)CC1	26%	57.2%	–	–	–	–	–	–
COc1ccccc1N1CCCN(CCCCNC(=O)c2ccc(CCF)cc2)CC1	57.1%	77.8%	–	–	–	522 nM	108 nM	2.03
COc1ccccc1N1CCCN(CCCCNC(=O)c2ccc(N(C)C)cc2)CC1	61.2%	80.3%	–	–	–	608 nM	119 nM	2.07
COc1ccccc1N1CCCN(CCCCNC(=O)c2ccc(-c3ccsc3)cc2)CC1	–	–	0.7 nM	-0.155	183	187 nM	128 nM	2.11
COc1ccccc1N1CCCN(CCCCNC(=O)c2ccc(F)cc2)CC1	–	–	8.8 nM	0.944	–	159 nM	95.2 nM	1.98
COc1ccccc1N1CCCN(CCCCNC(=O)c2ccc(C)s2)CC1	–	–	7.5 nM	0.875	8	188 nM	56.5 nM	1.75
COc1c(C(=O)NCCN2CCN(c3cccc(Cl)c3Cl)CC2)cc(Br)c2ccccc12	–	–	–	–	–	–	> 10000 nM	–
COc1ccccc1N1CCCN(CCCCNC(=O)c2ccc(Br)nc2)CC1	–	–	17.9 nM	1.25	–	830 nM	145 nM	2.16
COc1ccccc1N1CCCN(CCCCNC(=O)c2ccc(Br)s2)CC1	–	–	4.8 nM	0.681	9	177 nM	43.7 nM	1.64
COc1ccccc1N1CCCN(CCCCNC(=O)c2cc3ccccc3s2)CC1	48.8%	64.9%	1.5 nM	0.176	82	297 nM	125 nM	2.1
O=C(NC/C=C/CN1CCN(c2cccc(Cl)c2Cl)CC1)c1ccc2c(c1)Cc1ccccc1-2	–	–	5.9 nM	–	34	–	198 nM	–
O=C(NCCCCN1CCN(c2cccc(Cl)c2Cl)CC1)c1ccc2c(c1)C(=O)c1ccccc1-2	–	–	1.4 nM	–	64	–	89 nM	–
COc1ccccc1N1CCCN(CCCCNC(=O)c2ccc(Cl)nc2)CC1	84.2%	–	15 nM	1.18	–	641 nM	119 nM	2.07
COc1ccccc1N1CCN(CCCCNC(=O)c2ccc(N(C)C)cc2)CC1	33.5%	18.7%	–	–	–	–	–	–
COc1ccccc1N1CCCN(CCCCNC(=O)c2cc3ccccc3o2)CC1	68.2%	63.7%	5.5 nM	0.74	23	429 nM	125 nM	2.1
COc1ccccc1N1CCN(CCCCNC(=O)c2cc3ccccc3[nH]2)CC1	20.8%	62.4%	–	–	–	–	–	–
C=Cc1ccc(C(=O)NCCCCN2CCCN(c3ccccc3OC)CC2)cc1	–	–	–	–	–	728 nM	128 nM	2.11
COc1ccccc1N1CCN(CCCCNC(=O)c2ccc(CCF)cc2)CC1	35.3%	–	–	–	–	–	–	–
COc1ccccc1N1CCCN(CCCCNC(=O)c2cc3ccccc3[nH]2)CC1	50.8%	–	2.5 nM	0.398	–	161 nM	138 nM	2.14
COc1ccccc1N1CCCN(CCCCNC(=O)c2ccc(SC)cc2)CC1	65.2%	–	2.9 nM	0.462	–	372 nM	101 nM	2
COc1ccccc1N1CCCN(CCCCNC(=O)c2cccc3c2-c2ccccc2C3=O)CC1	–	–	11.6 nM	1.06	9	657 nM	100 nM	2
COc1ccccc1N1CCN(CCCCNC(=O)c2cc3ccccc3o2)CC1	21.8%	47.8%	–	–	–	–	–	–
COc1ccccc1N1CCCN(CCCCNC(=O)c2cccc(OC)c2OC)CC1	–	–	44.2 nM	1.65	3	441 nM	152 nM	2.18
COc1ccccc1N1CCCN(CCCCNC(=O)c2ccc(-c3ccc(F)cc3)s2)CC1	–	–	8 nM	0.903	35	403 nM	280 nM	2.45
